Compound activity from PubChem.
Shown are actives, neighbours in structure and some others; about 1.5% of the full set was active somewhere.
PREPL inh = human PREPL enzyme inhibition; inhibition, % at 5.96 µM; actives 0.68% (n = 320,000); recombinant PREPL, fluorescence polarization activity-based probe; Q4J6C6; in the data active means inhibition above about 43%;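 further: 0% = enzyme with DMSO and 100% = wells lacking enzyme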
Apaf1 inhib = inhibitors of human Apaf-1 apoptosome; O14727; reconstituted apoptosome caspase-3 activity, DEVD-Rh110 fluorescence; inhibition, % at 20 µM; actives 0.71% (n = 330,000); active means inhibition of at least 40% at 20 µM;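 further: plate controls were DMSO wells for no effect and DEVD-CHO caspase inhibitor wells for full effect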
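Assay system: Apoptosome proteins | Medium: pH 7.5 Hepes buffer with CHAPS, BSA, DTT | Also added: Cytochrome c and DEVD-Rh110 substrate | Times: 30 min plus 50 min, RT | Detection: Rhodamine 110 fluorescence at Ex 480/Em 540 nm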
UBC13 polyUb = blocks human UBC13 polyubiquitin chain formation | P61088 | AID 485273 | actives 0.47% (n = 330,000) | inhibition, % at 20 µM | TR-FRET; in the data active means inhibition above about 45%, passing the limit was not always enough; inconclusive means no clear call, values can overlap the other calls
UCH37 inh = human UCH37 deubiquitinating enzyme inhibition. inhibition, % (concentration not given with the values). AID 588478. Q9Y5K5. actives 0.33% (n = 330,000). purified proteasome/UCH37, Ub-AMC cleavage fluorescence;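 active means mean inhibition over replicate wells above about 20%, limit read from the data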;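 further: 0% = compound-free wells with enzyme and 100% = wells lacking proteasome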
Target sequence (Q9Y5K5 whole entry, looked up): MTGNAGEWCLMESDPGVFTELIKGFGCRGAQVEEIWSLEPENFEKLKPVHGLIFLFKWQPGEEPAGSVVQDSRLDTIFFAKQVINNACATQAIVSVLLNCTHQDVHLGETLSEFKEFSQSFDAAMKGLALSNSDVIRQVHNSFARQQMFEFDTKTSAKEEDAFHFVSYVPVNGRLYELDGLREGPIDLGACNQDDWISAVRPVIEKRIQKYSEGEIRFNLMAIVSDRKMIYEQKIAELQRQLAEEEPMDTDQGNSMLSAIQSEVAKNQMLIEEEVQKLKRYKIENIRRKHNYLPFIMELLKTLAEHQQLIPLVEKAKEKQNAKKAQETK
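Material: Human UCH37 enzyme supplied as purified proteasome complex | Schedule: 30 min preincubation with enzyme, 25 min cleavage at room temperature | Detection: AMC fluorescence 355/460 nm | Measure: % inhibition of Ub-AMC cleavage fluorescence | Controls: Wells without proteasome as full block, compound-free enzyme plus substrate as uninhibited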
Casp3 UBC13 ctr = caspase-3 inhibition (UBC13 counter-screen) | shares compounds with UBC13 polyUb | Recombinant caspase-3, Caspase-Glo 3/7 luminescence, 60 min | inhibition, % at 20 µM | actives 4% (n = 1,400) | AID 488856;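 active means mean inhibition across replicates above about 26%, limit read from the data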;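 further: plate controls were DMSO with caspase-3 for no effect and DMSO wells lacking enzyme for full effect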
Target sequence (P42574 whole entry, looked up): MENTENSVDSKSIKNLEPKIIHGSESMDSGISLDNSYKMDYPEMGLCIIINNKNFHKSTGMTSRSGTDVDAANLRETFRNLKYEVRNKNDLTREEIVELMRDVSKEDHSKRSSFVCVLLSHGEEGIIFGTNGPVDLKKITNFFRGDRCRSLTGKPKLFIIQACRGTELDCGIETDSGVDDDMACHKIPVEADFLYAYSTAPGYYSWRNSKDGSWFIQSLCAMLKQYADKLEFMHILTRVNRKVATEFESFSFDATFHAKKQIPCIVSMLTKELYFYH
UBC13 conf = human UBC13 polyubiquitin inhibition, confirmed; shares compounds with UBC13 polyUb; UBC13 polyubiquitination, TR-FRET, biochemical; inhibition, % at 10 µM; actives 68% (n = 1,400); AID 488859; in the data active means inhibition above about 45%; inconclusive means no clear call, values can overlap the other calls
Active calls of the source: *; ? = inconclusive; / = not tested or not shown.

SMILES	PREPL inh	Apaf1 inhib	UBC13 polyUb	UCH37 inh	Casp3 UBC13 ctr	UBC13 conf
CCCC(C(=O)NC(C)(C)C)N(C(=O)c1snc(C(N)=O)c1N)c1ccc2c(c1)OCCO2 (stereo not drawn)	0.0	-1.5	65.0*	-22.9	-2.8	85.5*
O=C(CN1CCCc2ccccc21)NN=Cc1ccccc1	/	/	/	-3.8	/	/
COc1ccc(OCc2nc3c4cc(OC)c(OC)cc4nc(=S)n3[nH]2)cc1	6.6	-6.9	58.6*	4.6	4.4	44.3
C#CCOCCOCCOCCNc1nc(N2CCN(C(=O)[C@H]([C@@H](C)CC)n3cc([C@@H](N)Cc4ccc(O)cc4)nn3)CC2)nc(N2CCN(C(=O)[C@H](Cc3ccc(O)cc3)n3cc([C@@H](N)CC(C)C)nn3)CC2)n1	12.2	29.3	45.3*	-0.5	-3.6	29.3
CC(C)(Cc1ccc(O)cc1)NC(=O)CC(=O)NN=Cc1ccc(Cl)cc1	/	/	/	2.1	/	/
Cc1ccccc1OCC(=O)NCC(=O)NN=Cc1ccc(Br)o1	/	/	/	-0.1	/	/
C[C@@H](O)C1NC(=O)[C@H](CCCCN)NC(=O)c2cc([N+](=O)[O-])cc(F)c2NCCCC[C@@H](C(N)=O)NC1=O (stereo partly drawn)	20.1	-6.0	95.8*	4.8	-0.4	100.9*
CC1=NOC(=O)/C1=C\c1ccc(-c2ccc(Br)cc2C(=O)O)o1	-3.9	8.8	-8.4	-1.2	/	/
CCOc1ccc(N(C(=O)c2snc(C(N)=O)c2N)C(CC)C(=O)NC2CCCC2)cc1 (stereo not drawn)	-1.1	19.9	78.5*	/	2.8	82.1*
C=CCOc1ccc(C=NNC(=O)CN2CCCCC2)cc1OC	/	/	/	5.7	/	/
CN1/C(=C\C(=O)COC(=O)c2nccnc2N)C(C)(C)c2ccccc21	-1.9	7.9	-10.7	3.5	/	/
O=C1OCCN1C(=O)[C@H]1[C@H](c2ccc(Cl)cc2)C(c2cccc(Cl)c2)=NN1c1ccccc1	3.6	17.3	50.4*	-80.6	-2.0	?
COc1cccc(NC(=O)c2cnc(SCC(=O)NCc3ccc4c(c3)OCO4)n(C)c2=O)c1	-17.5	4.9	56.2*	-51.4	97.5*	49.8*
Cn1c(SCC(=O)c2ccc(F)cc2)ncc(C(=O)Nc2ccccc2)c1=O	-7.2	0.5	57.8*	-17.8	79.2*	68.6*
COc1ccnc2c1c(=O)n(Cc1ccc(Cl)cc1)c(=O)n2C	-23.8	10.6	71.2*	-5.9	0.3	?
CCOC(=O)NN=Cc1ccc(-c2cc(Cl)ccc2Cl)o1	/	/	/	2.3	/	/
Cc1cccc(N(C(=O)c2snc(C(N)=O)c2N)C(C(=O)NC2CCCC2)c2ccc(C)o2)c1 (stereo not drawn)	10.9	13.6	54.6*	-59.7	1.0	39.2
CN1CCN(c2ccccc2NC(=O)c2ccc(-c3ccc(Br)cc3)o2)CC1	20.6	16.5	13.1	-28.4	/	/
COC(=O)C1(CCSC)NC(c2ccccc2F)C2C(=O)N(c3ccc4c(c3)OCCO4)C(=O)C21 (stereo not drawn)	-23.1	-1.4	-12.4	3.5	/	/
C=CCn1c(=O)c(C(=O)Nc2ccccc2S(N)(=O)=O)c(O)c2ccccc21	9.9	8.0	46.3*	-0.2	1.5	9.6
COC(=O)c1c(-c2ccc(SC)cc2)sc2ccc(OC)cc12	19.1	11.1	50.4*	-2.8	-1.2	?
S=c1nc[nH]c2c1[nH]c1ccccc12	4.5	-12.9	82.3*	10.9	4.3	103.1*
COc1cccc(-c2nn(C)c3sc(C(=O)NCCCN(C)Cc4ccccc4)cc23)c1	-48.4	9.3	53.3*	-65.3	-3.0	58.8*
Cc1ccc(N(C(=O)c2snc(C(N)=O)c2N)C(C(=O)NC2CCCC2)c2ccco2)cc1 (stereo not drawn)	/	15.1	80.0*	-29.6	-4.3	91.9*
CCN(CC)C(=NS(=O)(=O)c1ccccc1C)c1ccccc1	/	/	/	4.2	/	/
SMILES	PREPL inh	Apaf1 inhib	UBC13 polyUb	UCH37 inh	Casp3 UBC13 ctr	UBC13 conf
COc1nc(NN=Cc2ccc(-c3ccccc3[N+](=O)[O-])o2)nc(N2CCOCC2)n1	/	/	/	3.6	/	/
O=c1[nH]c(/C=C\c2ccc(O)cc2)nc(O)c1[N+](=O)[O-]	11.2	-4.5	-9.7	18.1	/	/
CCCN(CC(=O)Nc1ccccc1OC)C(=O)c1cccc(S(=O)(=O)NCc2ccccc2)c1	-8.2	16.8	4.5	3.1	/	/
O=C(CSc1nc2ccccc2c(=O)n1Cc1ccccc1)NCc1ccco1	1.1	-12.2	6.3	2.8	/	/
CC(=NNC(=O)c1ccc(-n2cnnn2)cc1)c1ccc(Cl)cc1	/	/	/	0.4	/	/
COc1cccc2sc3ccc(C#CC4(O)CCCCC4)cc3c(=O)c12	-21.2	20.2	53.0*	2.5	90.7*	?
Cc1ccc(N(C(=O)c2snc(C(N)=O)c2N)C(C(=O)NC2CCCC2)c2ccc(C)o2)cc1 (stereo not drawn)	2.7	21.0	64.3*	-57.1	-0.9	70.9*
O=S(=O)(NCCC1=CCCCC1)c1ccc(Br)cc1	-15.1	11.5	10.6	2.2	/	/
COC(=O)c1ccc(C(O)=C(C#N)c2nc3ccccc3s2)cc1	/	/	/	12.7	/	/
CCC(C)(C)NC(=O)C(c1ccc(C)o1)N(Cc1ccc2c(c1)OCO2)C(=O)c1snc(C(N)=O)c1N (stereo not drawn)	4.1	6.2	77.6*	-12.0	-3.3	86.5*
COc1ccc(N(C(=O)c2snc(C(N)=O)c2N)C(C(=O)NC2CCCC2)c2ccc3ncccc3c2)cc1 (stereo not drawn)	25.5	15.1	48.5*	-8.7	-0.6	47.5*
Cc1nc(N)sc1C(=O)N/N=C/c1ccco1	-1.4	-10.0	72.3*	/	24.6	62.7*
Cc1ccc(-n2nc3ccc(NC(=O)C(C)C)cc3n2)cc1	-2.5	-151.8	14.2	-27.4	/	/
COc1ccccc1NC(=O)c1c(N=Cc2cccc([N+](=O)[O-])c2)cnn1C	19.4	9.6	77.3*	3.2	-2.0	85.5*
O=C(COc1ccc(Cl)cc1)OCC(=O)N1CCCc2ccccc21	-3.4	-14.2	62.8*	5.7	-2.6	-2.7
Cc1cc(NC(=O)COc2cccc(Oc3ccccc3)c2)no1	-1.2	7.6	-2.8	4.7	/	/
CCOC(=O)c1sc2nc(C3CC3)cc(-c3ccc(F)cc3)c2c1N	-9.6	13.8	29.4	-196.6	/	/
C#CCOCCOCCOCCNc1nc(N2CCN(C(=O)[C@H](Cc3ccc(O)cc3)n3cc([C@@H](N)C(C)CC)nn3)CC2)nc(N2CCN(C(=O)[C@H](CCCCN)n3cc([C@@H](N)CC(C)C)nn3)CC2)n1 (stereo partly drawn)	21.1	19.6	58.5*	1.6	-1.6	50.3*
Cc1nn2c(nc(N3CCOCC3)c3ccccc32)c1C=C(C#N)C#N	0.2	4.8	47.2*	-11.0	-3.6	45.7*
CCCCS/C(N)=N/N=Cc1cc(C)ccc1O	/	/	/	-1.2	/	/
